Measurements: ChEMBL document CHEMBL3865800, “Design, synthesis and biological evaluation of 4-anilinoquinazoline derivatives as new c-myc G-quadruplex ligands” (Eur J Med Chem, 2016)

What was measured:
[1] = Cytotoxicity against mouse primary mesangial cells assessed as reduction in cell viability after 48 hrs by MTT assay; assay type: toxicity
[2] = Cytotoxicity against human HeLa cells assessed as reduction in cell viability after 48 hrs by MTT assay; assay type: functional, cell-based
[3] = Binding affinity to F10T duplex DNA (unknown origin) assessed as change in melting temperature by FRET assay
Procedure, shortened: (§1)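 Fluorescence melting on real-time PCR instrument; 0.4 μM labelled oligonucleotide (FPu22T or duplex-forming F10T), ligand 2.0 μM, in 10 mM Tris-HCl pH 7.4 with 10 or 60 mM KCl; ex 470/em 530 nm at 1 °C steps over 37–99 °C, 30 s equilibration each; ΔTm = Tm(DNA+ligand) − Tm(DNA).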

[4] = Binding affinity to 5'-FPu22T-3'-labelled c-myc G-quadruplex DNA (unknown origin) assessed as change in melting temperature by FRET assay; procedure, shortened: as §1
[5] = Cytotoxicity against human CA46 cells assessed as reduction in cell viability after 48 hrs by MTT assay; assay type: functional, cell-based; details: CA46, 48 h
[6] = Cytotoxicity against human Raji cells assessed as reduction in cell viability after 48 hrs by MTT assay; assay type: functional, cell-based
[7] = Cytotoxicity against human A549 cells assessed as reduction in cell viability after 48 hrs by MTT assay; assay type: functional, cell-based; details: A549, 48 h
[8] = Binding affinity to biotinylated 5'-Pu22-3'-labelled c-myc G-quadruplex DNA (unknown origin) after 240 secs by SPR assay
Procedure, shortened: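 SPR: biotinylated Pu22 and biotinylated duplex folded in 50 mM Tris-HCl pH 7.4, 150 mM KCl, 0.005% Tween20, captured (~1000 RU) on separate flow cells with a blank reference; ligand 0.0625–10 μM in running buffer, 240 s association then 240 s dissociation at 25 °C; equilibrium KD derived.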

Structure (SMILES) | ΔTm [3] [°C] | ΔTm [4] [°C] | Kd [8] [µM] | IC50 at 48 h [1] [µM] | IC50 [2] [µM] | IC50 [5] [µM] | IC50 [6] [µM] | IC50 [7] [µM]
Oc1ccccc1-c1nc(Nc2ccc(OCCN3CCCCC3)cc2)c2ccccc2n1 | 0.2 | 1.4 | > 10 | – | – | – | – | –
Oc1ccccc1-c1nc(Nc2ccc(OCCN3CCCC3)cc2)c2ccccc2n1 | 0.2 | 1.6 | – | – | – | – | – | –
CCN(CC)CC(=O)Nc1ccc(Nc2nc(-c3ccc(O)cc3)nc3ccccc23)cc1 | 0.7 | 7.2 | 6.3 | 12.9 | 21 | 13.3 | 12.9 | 27
O=C(CCN1CCOCC1)Nc1ccc(Nc2nc(-c3ccccc3NC(=O)CCN3CCOCC3)nc3ccccc23)cc1 | 0.3 | 4.8 | 1.33 | > 50 | > 50 | > 50 | > 50 | > 50
CN1CCN(CCOc2ccc(Nc3nc(-c4ccccc4O)nc4ccccc34)cc2)CC1 | 0.1 | 0.4 | > 10 | – | – | – | – | –
O=C(CN1CCOCC1)Nc1ccc(Nc2nc(-c3ccccc3NC(=O)CN3CCOCC3)nc3ccccc23)cc1 | 0.2 | 0.2 | 8.08 | > 50 | > 50 | 2.14 | 12 | > 50
Oc1ccccc1-c1nc(Nc2ccc(OCCN3CCOCC3)cc2)c2ccccc2n1 | 0.1 | 0.7 | – | – | – | – | – | –
CN1CCN(CC(=O)Nc2ccc(Nc3nc(-c4ccccc4NC(=O)CN4CCN(C)CC4)nc4ccccc34)cc2)CC1 | 0.1 | 12.5 | 0.61 | 38.2 | 28.7 | 12.3 | 17.9 | 21.6
CCN(CC)CCC(=O)Nc1ccc(Nc2nc(-c3ccccc3)nc3ccccc23)cc1 | 0.2 | 4.6 | > 10 | 6.2 | 8.3 | 3.6 | 8.5 | 17.6
CN(C)CCCNCCC(=O)Nc1ccc(C(=O)Nc2cc(Cl)ccc2-c2nc(NCCCN(C)C)c3ccccc3n2)cc1 | 0.6 | 16.6 | – | – | – | – | – | –

Further lines, with some results ahead:

ΔTm [3] [°C] | ΔTm [4] [°C] | Kd [8] [µM] | Structure (SMILES) | IC50 at 48 h [1] [µM] | IC50 [2] [µM] | IC50 [5] [µM] | IC50 [6] [µM] | IC50 [7] [µM]
0.1 | 0.1 | – | CCN(CC)CC(=O)Nc1ccc(Nc2nc(Cl)nc3ccccc23)cc1 | > 50 | > 50 | 33.2 | > 50 | > 50
0.1 | 0.4 | > 10 | CCN(CC)CCOc1ccc(Nc2nc(-c3ccccc3O)nc3ccccc23)cc1 | – | – | – | – | –
0.1 | 5.3 | 4.68 | CCN(CC)CCC(=O)Nc1ccc(Nc2nc(-c3ccccc3N)nc3ccccc23)cc1 | 5.7 | 7.2 | 3.3 | 14.5 | 9.1
0.2 | 0.4 | > 10 | CCN(CC)CCNCCOc1ccc(Nc2nc(-c3ccccc3O)nc3ccccc23)cc1 | – | – | – | – | –
0.1 | 1 | 5.52 | CCN(CC)CCC(=O)Nc1ccc(Nc2nc(Cl)nc3ccccc23)cc1 | > 50 | > 50 | 31.3 | > 50 | 45.3
0.2 | 8.2 | 2.46 | CCN(CC)CCCOc1ccc(Nc2nc(N(CC)CC)nc3ccccc23)cc1 | 8.1 | 2.3 | 12.2 | 5.7 | 4.8
0.3 | 8.8 | 3.94 | CCN(CC)CC(=O)Nc1ccc(Nc2nc(-c3ccccc3NC(=O)CN(CC)CC)nc3ccccc23)cc1 | 2.7 | 29.8 | 3.14 | 6.5 | > 50
0.4 | 7.1 | 2.89 | CCN(CC)CCOc1ccc(Nc2nc(N(CC)CC)nc3ccccc23)cc1 | 9.8 | 17.4 | 20.5 | 20.3 | 5
